From ChEMBL document CHEMBL1157027, “The identification of 8,9-dimethoxy-5-(2-aminoalkoxy-pyridin-3-yl)-benzo[c][2,7]naphthyridin-4-ylamines as potent inhibitors of 3-phosphoinositide-dependent kinase-1 (PDK-1)” (Eur J Med Chem, 2010) come the findings set out here.

The nature of assay [1]: Inhibition of PKA. A digest of the protocol: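 PKA activity was measured with the Z'-LYTE kinase assay, run per the manufacturer's protocol at 100 uM ATP. IC50 values are given in nM.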
In assay [2] the target is RAC-alpha serine/threonine-protein kinase (Homo sapiens, UniProt P31749). Description: Inhibition of AKT.
Assay [3] concerns the target T1, 3-phosphoinositide-dependent protein kinase 1 (Homo sapiens, UniProt O15530).
T1 sequence (O15530 whole entry): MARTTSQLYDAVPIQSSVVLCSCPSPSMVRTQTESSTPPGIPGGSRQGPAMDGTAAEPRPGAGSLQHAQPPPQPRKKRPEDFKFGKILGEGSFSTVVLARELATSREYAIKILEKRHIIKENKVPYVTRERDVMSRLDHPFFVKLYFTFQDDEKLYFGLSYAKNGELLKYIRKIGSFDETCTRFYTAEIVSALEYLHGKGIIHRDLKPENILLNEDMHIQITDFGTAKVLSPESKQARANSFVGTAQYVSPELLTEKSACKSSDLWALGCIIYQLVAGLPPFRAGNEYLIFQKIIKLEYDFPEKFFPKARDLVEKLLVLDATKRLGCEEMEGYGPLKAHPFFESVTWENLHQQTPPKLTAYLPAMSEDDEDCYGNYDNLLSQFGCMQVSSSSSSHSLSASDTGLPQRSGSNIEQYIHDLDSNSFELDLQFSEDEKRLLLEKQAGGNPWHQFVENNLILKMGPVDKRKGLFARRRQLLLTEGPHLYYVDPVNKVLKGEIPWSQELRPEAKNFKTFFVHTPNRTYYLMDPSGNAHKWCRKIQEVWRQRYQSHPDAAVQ
Nature of the assay: Inhibition of human GST-tagged-PDK1 expressed in HEK293 cells. Format: cell-based.

Assay [4] has as its target Ribosomal protein S6 kinase beta-1 (Homo sapiens, UniProt P23443). Nature of the assay: Inhibition of p70S6K.

Molecules are shown by their SMILES.

RAC-alpha serine/threonine-protein kinase, sequence (P31749 whole entry): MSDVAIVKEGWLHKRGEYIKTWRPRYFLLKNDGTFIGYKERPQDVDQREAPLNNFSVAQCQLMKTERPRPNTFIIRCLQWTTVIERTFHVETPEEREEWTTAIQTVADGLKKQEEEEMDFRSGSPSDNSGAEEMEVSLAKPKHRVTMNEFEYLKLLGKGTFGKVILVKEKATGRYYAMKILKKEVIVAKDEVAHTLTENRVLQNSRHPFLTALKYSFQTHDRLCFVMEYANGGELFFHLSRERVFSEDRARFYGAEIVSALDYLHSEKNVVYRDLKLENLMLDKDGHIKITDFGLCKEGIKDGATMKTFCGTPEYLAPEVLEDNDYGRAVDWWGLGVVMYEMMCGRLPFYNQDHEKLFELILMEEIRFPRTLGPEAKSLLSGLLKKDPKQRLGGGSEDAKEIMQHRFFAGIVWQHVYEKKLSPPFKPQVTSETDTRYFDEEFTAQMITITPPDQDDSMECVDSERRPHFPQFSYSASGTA
Ribosomal protein S6 kinase beta-1, sequence (P23443 whole entry): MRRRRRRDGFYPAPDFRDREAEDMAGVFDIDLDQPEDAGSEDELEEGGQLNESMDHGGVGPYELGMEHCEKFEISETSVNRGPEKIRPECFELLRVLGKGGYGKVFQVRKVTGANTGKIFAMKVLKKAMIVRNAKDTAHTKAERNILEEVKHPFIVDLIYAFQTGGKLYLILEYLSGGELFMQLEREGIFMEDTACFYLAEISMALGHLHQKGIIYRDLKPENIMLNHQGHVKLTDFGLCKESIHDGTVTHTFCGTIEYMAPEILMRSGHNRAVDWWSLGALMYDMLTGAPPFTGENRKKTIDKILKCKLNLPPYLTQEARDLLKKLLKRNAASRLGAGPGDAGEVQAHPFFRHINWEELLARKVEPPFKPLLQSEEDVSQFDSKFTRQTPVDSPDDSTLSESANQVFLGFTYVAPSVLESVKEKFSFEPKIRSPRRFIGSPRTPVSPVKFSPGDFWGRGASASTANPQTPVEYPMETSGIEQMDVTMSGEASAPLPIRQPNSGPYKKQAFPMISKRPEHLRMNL

The IC50 is the concentration needed to halve the response being measured. In the case of `COc1cc2ncc3c(N)nc(-c4cncc(OC[C@@H](N)Cc5ccccc5Cl)c4)cc3c2cc1OC`, the IC50 in assay [1] stood at 79 nM; in assay [2], 793 nM.
Consider `COc1cc2ncc3c(N)nc(-c4cncc(OC[C@@H](N)Cc5ccncc5)c4)cc3c2cc1OC`, for which the IC50 in assay [3] worked out at 9 nM; in assay [1], 138 nM; in assay [2], 1750 nM; in assay [4], 343 nM.
`COc1cc2ncc3c(N)nc(-c4cncc(OC[C@H](C)N)c4)cc3c2cc1OC` had an IC50 in assay [1] of 123 nM.
As to `COc1cc2ncc3c(N)nc(-c4cncc(OC[C@H](N)Cc5ccc(F)cc5)c4)cc3c2cc1OC`, the half-inhibitory concentration (IC50) in assay [1] is 36 nM; in assay [2], 251 nM.
Turning to `COc1cc2ncc3c(N)nc(-c4cncc(OC[C@@H](N)CC(C)C)c4)cc3c2cc1OC`, the IC50 is 14 nM in assay [3], 113 nM in assay [1], 905 nM in assay [2] and 219 nM in assay [4].
The corresponding values for `COc1cc2ncc3c(N)nc(-c4cncc(OC[C@H](N)CC(C)C)c4)cc3c2cc1OC` are 18 nM, 385 nM, 1390 nM and 443 nM.
For `CC[C@@H](N)COc1cncc(-c2cc3c(cnc4cc(OC)c(OC)cc43)c(N)n2)c1`, in that order: 3 nM, 45 nM, 318 nM and 72 nM.
As for `COc1cc2ncc3c(N)nc(-c4cncc(OC[C@@H](N)Cc5cccc(Cl)c5)c4)cc3c2cc1OC`, the figures for the IC50 in assay [1] and in assay [2] were 18 nM and 78 nM, respectively.
`COc1cc2ncc3c(N)nc(-c4cncc(OC[C@@H](N)Cc5ccc(F)cc5)c4)cc3c2cc1OC`: the 50% inhibitory concentration (IC50) in assay [1] came out at 32 nM; in assay [2], 183 nM; in assay [4], 21 nM.
Regarding `COc1cc2ncc3c(N)nc(-c4cncc(OC[C@H](N)Cc5c[nH]c6ccccc56)c4)cc3c2cc1OC`, the IC50 in assay [1] was determined as 120 nM; in assay [2] it was 1320 nM.
The corresponding values for `COc1cc2ncc3c(N)nc(-c4cncc(OC[C@H](N)Cc5ccccc5)c4)cc3c2cc1OC` are < 31 nM and 259 nM.
`CC[C@H](N)COc1cncc(-c2cc3c(cnc4cc(OC)c(OC)cc43)c(N)n2)c1`: the IC50 is 59 nM in assay [1], 422 nM in assay [2] and 216 nM in assay [4].
For the compound `COc1cc2ncc3c(N)nc(-c4cncc(OC[C@H](N)Cc5cccc(C(F)(F)F)c5)c4)cc3c2cc1OC`, 142 nM corresponded to half-maximal inhibition in assay [1] (IC50). This lies in the sub-micromolar range.
Consider `COc1cc2ncc3c(N)nc(-c4cncc(OCCN)c4)cc3c2cc1OC`, for which the IC50 in assay [1] is 66 nM; in assay [2], 402 nM; in assay [4], 80 nM.
For `COc1cc2ncc3c(N)nc(-c4cncc(OC[C@@H](N)Cc5cccc(C(F)(F)F)c5)c4)cc3c2cc1OC`, in that order: 68 nM, 209 nM and 182 nM.
The corresponding values for `COc1cc2ncc3c(N)nc(-c4cncc(OC[C@@H](N)Cc5ccccc5)c4)cc3c2cc1OC` are 77 nM, 261 nM and 107 nM.
For the compound `COc1cc2ncc3c(N)nc(-c4cncc(OC[C@@H](C)N)c4)cc3c2cc1OC`, the IC50 in assay [3] worked out at 3 nM; in assay [1], 86 nM.
In assay [1], `COc1cc2ncc3c(N)nc(-c4cncc(OC[C@@H](N)Cc5ccc(Cl)c(Cl)c5)c4)cc3c2cc1OC` registered a half-inhibitory concentration (IC50) of 41 nM. In other words, the double-digit nanomolar range.
For the compound `COc1cc2ncc3c(N)nc(-c4cncc(OC[C@@H](N)Cc5c[nH]c6ccccc56)c4)cc3c2cc1OC`, the IC50 in assay [1] was 54 nM; in assay [2], 302 nM; in assay [4], 77 nM.
